Assay results from different studies.
Lines come from different studies, so protocols differ.
Observed: microbial growth

The MIC of `Cc1ccc(C)n1-c1ccc(-c2nnc(-c3ccccc3Cl)[nH]2)cc1` is reported as 8 µg/mL (Saccharomyces cerevisiae; broth dilution; ATCC9763).
The MIC of `CC(C)(C)C(=O)C(Oc1ccc(Cl)cc1)n1ccnc1` (centres unmarked) is reported as 20 to 25 µM (Saccharomyces cerevisiae).
For `O=C(O)Cc1ccccc1Oc1ccc(-c2noc(-c3ccc(O)cc3)n2)cc1`, the MIC was > 50 µg/mL (Clostridioides difficile; broth dilution; 48 h).
The MIC of `CC/C(=C(\c1ccccc1)c1ccc(OCCN(C)C)cc1)c1ccccc1` is reported as 20 to 25 µM (Saccharomyces cerevisiae).
`Cc1ccc(C)n1-c1ccc(-c2nnc(-c3ccc(N(C)C)cc3)[nH]2)cc1` gave an MIC of 62.5 µg/mL (Saccharomyces cerevisiae; broth dilution; ATCC9763).
With `O=[N+]([O-])c1cc(-c2nc(-c3ccc(Oc4ccc(C(F)(F)F)cc4)cc3)no2)cnc1O` the MIC was 2 to 4 µg/mL (Clostridioides difficile; broth dilution; ATCC43255; 48 h).
For `Oc1ccc(-c2nc(-c3ccc(Oc4ccccc4)cc3)no2)cc1`, the MIC was 6 µg/mL (Clostridioides difficile; broth dilution; 48 h).
For `CC1(C)S[C@@H]2[C@H](NC(=O)[C@H](N)c3ccccc3)C(=O)N2[C@H]1C(=O)O`, the MIC was 4 µg/mL (Shigella sonnei; broth dilution; ATCC25931).
For `Cl.NCc1ccc(Oc2ccc(-c3noc(-c4ccc(O)cc4)n3)cc2)cc1`, the MIC was 6 µg/mL (Clostridioides difficile; broth dilution; 48 h).
With `Cc1ccc(C)n1-c1ccc(-c2nnc(-c3c(Cl)cccc3Cl)[nH]2)cc1` the MIC was 2 µg/mL (Saccharomyces cerevisiae; broth dilution; ATCC9763).
For `CC[C@@H]([C@H](C)O)n1ncn(-c2ccc(N3CCN(c4ccc(OC[C@@H]5CO[C@@](Cn6cncn6)(c6ccc(F)cc6F)C5)cc4)CC3)cc2)c1=O`, the MIC was < 0.3 µM (Saccharomyces cerevisiae; BY4743; 72 h).
With `Oc1ccc(-c2nc(-c3ccc(Oc4ccc(I)cc4)cc3)no2)cc1` the MIC was 8 to 128 µg/mL (Clostridioides difficile; broth dilution; ATCC43255; 48 h).
With `OC(Cn1cncn1)(Cn1cncn1)c1ccc(F)cc1F` the MIC was 4 µg/mL (Saccharomyces cerevisiae).
The MIC of `CC(=O)Nc1ccc(-c2nc(-c3ccc(Oc4ccccc4)cc3)no2)cc1` is reported as > 50 µg/mL (Clostridioides difficile; broth dilution; 48 h).
`Cc1ccc(C)n1-c1ccc(-c2nnc(-c3cccc([N+](=O)[O-])c3)[nH]2)cc1` has an MIC of 31.2 µg/mL (Saccharomyces cerevisiae; broth dilution; ATCC9763).
`Cl.Oc1ccc(-c2nc(-c3ccc(Oc4ccc5c(c4)CNCC5)cc3)no2)cc1` has an MIC of 4 µg/mL (Clostridioides difficile; broth dilution; 48 h).
The MIC of `Cc1cc(=O)[nH]n1C(=O)c1ccc(-n2c(C)ccc2C)cc1` is reported as 250 µg/mL (Saccharomyces cerevisiae; broth dilution; ATCC9763).
